A short description of data set [1]: melting temperature; fluorescence melt of hairpins on a sequencing array, two-state fit, raised by 9.35 °C to match UV melts. Conditions: sodium 0.088 M. Summed up:
(§1)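 Hairpins were imaged by Cy3 fluorescence on a sequenced MiSeq flow cell with annealed Cy3 and quencher oligos, in 50 mM Na-HEPES pH 8.0, 25 mM NaCl, in 2.5 °C steps up to 60 °C. Bootstrapped two-state fits of normalised signals gave melting temperature and folding enthalpy. Four replicates were combined by inverse variance, and fitted temperatures were raised by 9.35 °C to match UV melts.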

Data set [2] in a line: folding enthalpy; higher = less favourable; fluorescence melt of hairpins on a sequencing array, two-state fit. Particulars: sodium 0.088 M. Summed up:
as §1

These results are taken from the array DNA melting data of Ke et al. (doi:10.1101/2024.01.08.574731).

Take GGGATGGGAAACCGTTCC ((.(.((....)).).)): in data set [1], the Tm was found to be 39.1 °C. Besides, the folding enthalpy in data set [2] was -27 kcal/mol.
For GCCCCGCGAAAGCACGGC (((..((....))..))), in that order: 41.6 °C and -18.3 kcal/mol.
As to GAGATCGGAAACAATCTC (((((.(....).))))), in data set [1], the Tm came to 32.5 °C. Moreover, in data set [2], the folding enthalpy was -15.3 kcal/mol.
For GGTAGCGAAAGCTCTACC ((((((....)))..))), in that order: 38.1 °C and -16.4 kcal/mol.
For GCCTTAGGAAACTAAGAC (.(((((....))))).), in that order: 30.1 °C and -13.8 kcal/mol.
For GGGTAGGGAAACCTACCC (((((((....))))))), in that order: 64 °C and -50.9 kcal/mol.
As to GAAGTACCGAAAGGTTTC (((..(((....)))))), the Tm in data set [1] amounted to 27.2 °C. Further, the folding enthalpy in data set [2] is -9.64 kcal/mol.
For GAATTCCGAAAGGACTTC (((.(((....))).))), in that order: 36.1 °C and -27.7 kcal/mol.
For GATCATTGTGATGATC ((((((....)))))), in that order: 51 °C and -43.4 kcal/mol.
For GCATTAACGAAAGTTTGC (((..(((....)))))), in that order: 33.6 °C and -16 kcal/mol.
With GCTACGGGAAACCATAGC ((((.((....)).)))), the Tm in data set [1] was 39.4 °C. Further, the folding enthalpy in data set [2] was -31 kcal/mol.
Consider GAGAGCGAAAGCTCCCTC ((((((....)))..))), for which the Tm in data set [1] is 44 °C. Also, the folding enthalpy in data set [2] was -10.3 kcal/mol.
As for GCCTTCGGAAACGAGGGC (((.(((....))).))), the Tm in data set [1] turned out to be 56.7 °C. The folding enthalpy in data set [2] was -33.6 kcal/mol.
For GAGCGCGAAAGCGTCTC ((((((....))).))), in that order: 61.5 °C and -21.2 kcal/mol.
On to GCGAAGGGTCGC ((((....)))), for which the Tm in data set [1] amounted to 48.2 °C. Besides, in data set [2], the folding enthalpy was -12.1 kcal/mol.
As for GCACTGCGAAAGCAATGC (((.(((....))).))), in data set [1], the Tm is 51.5 °C. Besides, the folding enthalpy in data set [2] is -40.9 kcal/mol.
Consider GGGTTCGGAAACGGACTC (.((.((....)).)).), for which, in data set [1], the Tm came out at 39.1 °C. For the same sequence, the folding enthalpy in data set [2] is -25.9 kcal/mol.
For GTATGCCGAAAGGCTAC (((.(((....)))))), in that order: 48.3 °C and -13.1 kcal/mol.
As for GCGATGGGAAACCATTGC ((.((((....)))).)), the Tm in data set [1] was 52.5 °C. In addition, in data set [2], the folding enthalpy is -49.3 kcal/mol.
With GGGTGTGCGAAAGCACCC (((..(((....)))))), the Tm in data set [1] was found to be 56.6 °C. Further, in data set [2], the folding enthalpy was -11.3 kcal/mol.
For GATCCTTCGGAGGATC ((((((....)))))), in that order: 52.3 °C and -38.2 kcal/mol.
For GCTAACGAAAGTTTGAGC ((((((....)))..))), in that order: 32.6 °C and -15.6 kcal/mol.
For GGTGTCGAAAGACAGACC ((((((....)))..))), in that order: 44 °C and -15.1 kcal/mol.
GGATTTCGAAAGAACTCC (((.(((....))).))): the Tm in data set [1] turned out to be 38 °C. In data set [2], the folding enthalpy is -29.4 kcal/mol.
As for GGCCATGGAAACGTGGCC (((((.(....).))))), the Tm in data set [1] was determined as 62 °C. The folding enthalpy in data set [2] is -52.1 kcal/mol.
Regarding GCCTGGGCGAAAGCCGGC (((..(((....)))))), the Tm in data set [1] came out at 55.2 °C. The folding enthalpy in data set [2] is -23.7 kcal/mol.
For GGGCAGGGAAACCTGTCC ((.((((....)))).)), in that order: 57.1 °C and -43.9 kcal/mol.
For GGTTTCGAAAGAAGGACC ((((((....)))..))), in that order: 29.1 °C and -15.5 kcal/mol.
For GTAACCGAAAGGTAATAC ((((((....)))..))), in that order: 23.8 °C and -11.9 kcal/mol.
GCAGGCCGAAAGGCTTGC (((.(((....))).))): the Tm in data set [1] amounted to 69.1 °C. Besides, the folding enthalpy in data set [2] was -29.2 kcal/mol.
For GCAAAACCGAAAGGTTGC (((..(((....)))))), in that order: 50 °C and -17.7 kcal/mol.
For GCAGGGCGAAAGCTATGC (((..((....))..))), in that order: 54.1 °C and -20.4 kcal/mol.
For GATCGCTTGGGCGATC ((((((....)))))), in that order: 69.1 °C and -27.7 kcal/mol.
GGGCCGGGAAACCGGCTC (.(((((....))))).): the Tm in data set [1] was determined as 66.8 °C. The folding enthalpy in data set [2] is -15.4 kcal/mol.
For GCGCCAACGAAAGTTCGC (((..(((....)))))), in that order: 43.5 °C and -24.3 kcal/mol.
For GGTTTCCGAAAGGACACC (((.(((....))).))), in that order: 49 °C and -39 kcal/mol.
For GGCAAAGGAAACTTTGTC (.(((((....))))).), in that order: 46.5 °C and -29.1 kcal/mol.
